Measured values taken from ChEMBL document CHEMBL1157011, “8-Sulfonyl-substituted tetrahydro-1H-pyrido[4,3-b]indoles as 5-HT6 receptor antagonists” (Eur J Med Chem, 2010).

What was measured:
[1] = biological target: 5-hydroxytryptamine receptor 6 (Rattus norvegicus, UniProt P31388); assay: Binding affinity to rat recombinant 5HT6 receptor
[2] = biological target: T1, 5-hydroxytryptamine receptor 6 (Homo sapiens, UniProt P50406); assay: Antagonist activity at human recombinant 5HT6 receptor expressed in HEK293 cells assessed as inhibition of serotonin-induced cAMP production by LANCE assay relative to serotonin; type: functional, cell-based
Method in brief: (§1)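 HEK-293 cells with a tetracycline-inducible (T-Rex) human 5-HT6 receptor, grown in DMEM/10% FBS with blasticidin S and zeocin and induced with tetracycline the day before. Medium was swapped for HBSS with 1 mM MgCl2, 1 mM CaCl2, IBMX and 5 mM HEPES, pH 7.4. Compounds (0.1% DMSO) were added 15 min at RT, then 10 nM serotonin for 30 min. cAMP read by LANCE; 2 independent experiments in duplicate.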

[3] = biological target: T2, 5-hydroxytryptamine receptor 1A (Homo sapiens, UniProt P08908); assay: Binding affinity to 5HT1A receptor by radioligand displacement assay
T2 sequence (P08908 whole entry): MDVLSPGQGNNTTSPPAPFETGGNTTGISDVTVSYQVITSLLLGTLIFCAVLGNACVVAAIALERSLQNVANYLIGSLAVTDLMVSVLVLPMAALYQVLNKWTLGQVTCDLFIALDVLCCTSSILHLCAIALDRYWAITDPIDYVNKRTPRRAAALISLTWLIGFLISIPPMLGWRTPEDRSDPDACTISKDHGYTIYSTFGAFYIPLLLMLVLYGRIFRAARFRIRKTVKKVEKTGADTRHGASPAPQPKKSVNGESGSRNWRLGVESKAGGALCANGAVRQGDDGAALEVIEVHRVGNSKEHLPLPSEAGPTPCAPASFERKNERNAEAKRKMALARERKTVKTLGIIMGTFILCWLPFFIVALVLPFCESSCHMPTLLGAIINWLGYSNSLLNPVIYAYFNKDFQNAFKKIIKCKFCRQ

[4] = biological target: 5-hydroxytryptamine receptor 7 (Homo sapiens, UniProt P34969); assay: Binding affinity to 5HT7 receptor by radioligand displacement assay
Method in brief: (§2)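 Competitive displacement of the corresponding radioligand, run by an outside contract lab under its internal protocols. Data from one representative experiment in duplicate.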

[5] = biological target: T1, 5-hydroxytryptamine receptor 6; assay: Binding affinity to human recombinant 5HT6 receptor
[6] = biological target: T3, 5-hydroxytryptamine receptor 2C (Homo sapiens, UniProt P28335); assay: Binding affinity to 5HT2C receptor by radioligand displacement assay; method in brief: as §2
T3 sequence (P28335 whole entry): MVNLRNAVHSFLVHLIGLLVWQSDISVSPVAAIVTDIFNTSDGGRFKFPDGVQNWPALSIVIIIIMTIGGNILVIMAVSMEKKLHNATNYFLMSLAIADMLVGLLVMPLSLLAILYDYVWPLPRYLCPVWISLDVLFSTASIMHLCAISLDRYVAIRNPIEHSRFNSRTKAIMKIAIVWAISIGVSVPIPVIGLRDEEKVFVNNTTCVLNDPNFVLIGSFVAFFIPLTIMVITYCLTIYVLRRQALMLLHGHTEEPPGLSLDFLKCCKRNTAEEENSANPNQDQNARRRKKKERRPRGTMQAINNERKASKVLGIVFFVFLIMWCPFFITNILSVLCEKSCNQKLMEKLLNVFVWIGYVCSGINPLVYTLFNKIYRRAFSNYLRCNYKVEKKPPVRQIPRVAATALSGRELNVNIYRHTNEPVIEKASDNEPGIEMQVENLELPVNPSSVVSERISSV

[7] = biological target: T1, 5-hydroxytryptamine receptor 6; assay: Binding affinity to human recombinant 5HT6 receptor by radioligand displacement assay; method in brief: as §2
[8] = biological target: T1, 5-hydroxytryptamine receptor 6; assay: Antagonist activity at human recombinant 5HT6 receptor expressed in HEK293 cells assessed as inhibition of serotonin-induced cAMP production by LANCE assay; type: functional, cell-based; details: read-out: IC50; method in brief: as §1

T1 sequence (P50406 whole entry): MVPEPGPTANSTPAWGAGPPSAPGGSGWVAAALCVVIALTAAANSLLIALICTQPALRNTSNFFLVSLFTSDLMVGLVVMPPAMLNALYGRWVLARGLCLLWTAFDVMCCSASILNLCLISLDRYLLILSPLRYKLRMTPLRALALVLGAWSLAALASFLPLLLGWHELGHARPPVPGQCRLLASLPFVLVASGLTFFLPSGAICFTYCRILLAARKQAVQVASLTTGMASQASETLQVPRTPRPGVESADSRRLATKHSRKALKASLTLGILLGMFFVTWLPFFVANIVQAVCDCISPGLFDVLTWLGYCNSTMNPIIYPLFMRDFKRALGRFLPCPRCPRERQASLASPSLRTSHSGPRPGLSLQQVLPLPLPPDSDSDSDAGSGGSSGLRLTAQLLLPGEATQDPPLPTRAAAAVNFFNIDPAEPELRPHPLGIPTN
Sequence of 5-hydroxytryptamine receptor 7 (P34969 whole entry): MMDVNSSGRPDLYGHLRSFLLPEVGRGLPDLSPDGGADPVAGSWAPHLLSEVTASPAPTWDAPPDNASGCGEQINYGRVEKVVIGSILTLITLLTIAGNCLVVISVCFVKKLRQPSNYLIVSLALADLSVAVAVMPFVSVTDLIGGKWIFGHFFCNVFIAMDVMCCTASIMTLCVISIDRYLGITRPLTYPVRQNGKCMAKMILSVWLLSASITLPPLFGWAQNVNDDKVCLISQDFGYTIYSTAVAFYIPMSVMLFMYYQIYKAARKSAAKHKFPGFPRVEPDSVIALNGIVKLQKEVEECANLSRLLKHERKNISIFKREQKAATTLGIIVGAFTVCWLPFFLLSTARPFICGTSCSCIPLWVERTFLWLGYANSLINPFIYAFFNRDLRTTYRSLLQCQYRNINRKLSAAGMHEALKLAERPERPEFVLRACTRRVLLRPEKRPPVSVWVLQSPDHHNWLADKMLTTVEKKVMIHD
Sequence of 5-hydroxytryptamine receptor 6 (Rattus norvegicus, UniProt P31388) (P31388 whole entry): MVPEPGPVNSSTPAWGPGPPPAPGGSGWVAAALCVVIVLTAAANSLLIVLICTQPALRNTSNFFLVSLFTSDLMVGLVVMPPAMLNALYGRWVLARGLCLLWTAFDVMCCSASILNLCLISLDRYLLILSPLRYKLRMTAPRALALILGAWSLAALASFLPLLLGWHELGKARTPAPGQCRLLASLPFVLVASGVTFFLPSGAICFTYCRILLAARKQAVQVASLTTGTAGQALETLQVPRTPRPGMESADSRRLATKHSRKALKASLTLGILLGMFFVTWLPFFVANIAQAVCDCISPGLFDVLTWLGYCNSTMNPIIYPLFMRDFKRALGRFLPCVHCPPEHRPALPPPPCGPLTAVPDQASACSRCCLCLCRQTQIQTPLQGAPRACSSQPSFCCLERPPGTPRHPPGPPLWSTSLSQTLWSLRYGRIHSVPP

Compound | Ki [1] | Imax [2] | Ki [3] | Ki [4] | Ki [5] | Ki [6] | Ki [7] | IC50 [8]
CN1CCc2[nH]c3ccc(S(=O)(=O)N(C)C)cc3c2C1 | – | 100% | – | – | – | – | – | 26000 nM
O=S(=O)(Nc1cccc(F)c1)c1ccc2[nH]c3c(c2c1)CN(Cc1ccccc1)CC3 | – | 100% | – | – | – | – | – | 3900 nM
CN1CCc2[nH]c3ccc(S(=O)(=O)c4cccnc4)cc3c2C1 | – | 100% | – | – | – | – | – | 3400 nM

Now from value to compound:

Ki [1] | Imax [2] | Ki [3] | Ki [4] | Ki [5] | Ki [6] | Ki [7] | IC50 [8] | Compound
119 nM | 100% | > 100 nM | 8 nM | 26 nM | 76 nM | 34 nM | – | Cc1ccc2c(c1)c1c(n2CCc2ccc(C)nc2)CCN(C)C1 [LATREPIRDINE]
– | 100% | – | – | – | – | – | – | CN1CCc2c(c3cc(S(=O)(=O)c4ccccc4)ccc3n2CCc2ccccn2)C1
